The subject of series [1] is Rattus norvegicus. The series is described as follows: Effect on baseline startle reactivity in Sprague-Dawley rat schizophrenia model at 5 mg/kg, ip administered 10 mins prior testing monitored for 5 mins. On the set-up: dose 5 mg/kg, route intraperitoneal. As to conditions: in vivo. The series is classed as ADME, organism-based. Summed up:
(§1)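 Male Sprague-Dawley rats were pretreated ip with saline or compound 10 min before PCP (5 mg/kg, ip). Acoustic startle was tested 5 min after PCP, following 3 min acclimation: 40 ms, 120 dB pulse with prepulse trials, 74 dB background, 15–25 s intertrial interval, session about 20 min. %PPI = [1 − (prepulse+pulse)/(pulse alone)]×100. Startle = mean of pulse-alone trials, first 3 excluded.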

In series [2] the test system is Rattus norvegicus. The series is described as follows: Antipsychotic activity in Sprague-Dawley rat schizophrenia model assessed as effect on 120 db noise-induced absolute acoustic startle responses at 5 mg/kg, ip administered 10 mins prior testing monitored for 5 mins. Format: functional, organism-based. On the set-up: dose 5 mg/kg. Summed up:
as §1

The test system of series [3] is Rattus norvegicus. The experiment in a line: Antipsychotic activity in Sprague-Dawley rat schizophrenia model assessed as inhibition of PCP-induced prepulse inhibition at 10 mg/kg, ip administered 10 mins prior testing monitored for 5 mins. On the set-up: dose 10 mg/kg. The series is classed as functional, organism-based. Summed up: as §1
Series [4] concerns Rattus norvegicus. The series is described as follows: Antipsychotic activity in Sprague-Dawley rat schizophrenia model assessed as inhibition of PCP-induced prepulse inhibition at 5 mg/kg, ip administered 10 mins prior testing monitored for 5 mins. Format: functional, organism-based. Further details: dose 5 mg/kg. Summed up: as §1
The test system of series [5] is Rattus norvegicus. The series is described as follows: Antipsychotic activity in Sprague-Dawley rat schizophrenia model assessed as inhibition of PCP-induced hyperlocomotion at 10 mg/kg, ip administered 10 mins prior testing […]. The series is classed as functional, organism-based. On the set-up: dose 10 mg/kg.
The test system of series [6] is Rattus norvegicus. The experiment in a line: Antipsychotic activity in ip dosed Sprague-Dawley rat schizophrenia model assessed as inhibition of PCP-induced hyperlocomotion administered 10 mins prior testing monitored for 5 mins. The series is classed as functional, organism-based. Summed up: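 Male Sprague-Dawley rats (230–280 g) given saline or compound ip 10 min before PCP 5 mg/kg. Starting 5 min after PCP, rats were video-tracked in a 40×40×45 cm open field for 30 min. Total distance recorded; n = 6–12 per group; one-way ANOVA with Tamhane post hoc test.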

For series [7], the target named is T1, 5-hydroxytryptamine receptor 1A (Homo sapiens) (UniProt P08908).
T1 sequence (whole entry): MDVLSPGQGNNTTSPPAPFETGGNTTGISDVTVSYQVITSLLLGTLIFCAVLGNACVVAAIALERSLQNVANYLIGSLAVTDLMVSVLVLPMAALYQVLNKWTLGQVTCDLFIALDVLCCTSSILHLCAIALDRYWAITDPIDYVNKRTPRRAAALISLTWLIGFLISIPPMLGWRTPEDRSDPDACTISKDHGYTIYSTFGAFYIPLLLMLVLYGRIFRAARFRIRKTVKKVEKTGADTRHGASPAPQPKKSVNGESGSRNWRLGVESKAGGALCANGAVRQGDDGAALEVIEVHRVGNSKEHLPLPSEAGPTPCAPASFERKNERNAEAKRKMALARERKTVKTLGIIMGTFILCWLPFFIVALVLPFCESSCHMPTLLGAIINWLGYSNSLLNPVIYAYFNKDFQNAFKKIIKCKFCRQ
The series is described as follows: (§2) Agonist activity at 5-HT1A receptor (unknown origin) expressed in HEK293 cells assessed as […] of [35S]GTPgammaS binding by scintillation proximity assay. Format: functional, cell-based. Background: GTPγS is a poorly hydrolysed GTP analogue; its binding reports G protein activation.

The target in series [8] is T2, 5-hydroxytryptamine receptor 1A (Homo sapiens, UniProt P08908).
T2 sequence (P08908 whole entry): T1 sequence (whole entry)
The description is as §2. The series is classed as functional, cell-based.

Series [9] addresses T3, D(1A) dopamine receptor (Homo sapiens, UniProt P21728). The experiment in a line: Antagonist activity at dopamine D1 receptor (unknown origin) expressed in HEK293 cells assessed as inhibition of [35S]GTPgammaS binding by scintillation proximity assay. Format: functional, cell-based.
In series [10] the target is T3, D(1A) dopamine receptor. The series is described as follows: Agonist activity at dopamine D1 receptor (unknown origin) expressed in HEK293 cells assessed as stimulation of [35S]GTPgammaS binding by scintillation proximity assay. Format: functional, cell-based.
In series [11] the target is T2, 5-hydroxytryptamine receptor 1A. The experiment in a line: Displacement of [3H]8-OH-DPAT from 5-HT1A receptor (unknown origin) expressed in HEK293 cells by liquid scintillation counter. The series is classed as cell-based. In general terms: In a radioligand displacement assay an active substance lowers the binding of a labelled ligand.
Series [12] concerns the target T4, D(2) dopamine receptor (Homo sapiens, UniProt P14416). The experiment in a line: Displacement of [3H]spiperone from dopamine D2 receptor (unknown origin) expressed in human HEK293 cells by liquid scintillation counter. The series is classed as cell-based.
Series [13] addresses T3, D(1A) dopamine receptor. The series is described as follows: Displacement of [3H]SCH23390 from dopamine D1 receptor (unknown origin) expressed in human HEK293 cells by liquid scintillation counter. The series is classed as cell-based. Summed up:
(§3)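 Stably transfected HEK293T D1 membranes, […], duplicate incubation 50 min at 30 °C with [3H]SCH23390 in 50 mM Tris, 4 mM MgCl2, pH 7.4. Nonspecific binding with 10 μM SCH23390. GF/B filtration, scintillation counting.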

Series [14] deals with 5-hydroxytryptamine receptor 2A (Homo sapiens, UniProt P28223). The experiment in a line: Inhibition of [3H]Ketanserin binding to 5-HT2A receptor (unknown origin) expressed in HEK293 cells at 10 uM by liquid scintillation counter relative to control. The series is classed as cell-based. Summed up: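 Membranes of HEK293T stably transfected with 5-HT2A, […], incubated in duplicate 15 min at 37 °C with [3H]ketanserin in 50 mM Tris, 4 mM MgCl2, pH 7.4. […] GF/B filtration, cold wash, scintillation counting.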

Series [15] has as its target T1, 5-hydroxytryptamine receptor 1A (Homo sapiens). The series is described as follows: Inhibition of [3H]8-OH-DPAT binding to 5-HT1A receptor (unknown origin) expressed in HEK293 cells at 10 uM by liquid scintillation counter relative to control. Format: cell-based. Summed up:
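Membranes of HEK293T stably transfected with 5-HT1A, […], incubated in duplicate 50 min at 30 °C with [3H]8-OH-DPAT in 50 mM Tris, 4 mM MgCl2, pH 7.4. Nonspecific binding with 10 μM WAY100635. Filtration on GF/B, cold Tris/EDTA wash, scintillation counting.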

Series [16] deals with T3, D(1A) dopamine receptor. The experiment in a line: Inhibition of [3H]SCH23390 binding to dopamine D1 receptor (unknown origin) expressed in human HEK293 cells at 10 uM by liquid scintillation counter relative to control. The series is classed as cell-based. Summed up:
as §3

Series [17] addresses T4, D(2) dopamine receptor.
For series [18], the target named is T4, D(2) dopamine receptor. As to conditions: HEK293, at 10 µM.
Series [19] deals with Rattus norvegicus. The experiment in a line: Antipsychotic activity in Sprague-Dawley rat schizophrenia model assessed as inhibition of PCP-induced prepulse inhibition at 0.5 mg/kg, ip administered 10 mins prior testing monitored for 5 mins. On the set-up: dose 0.5 mg/kg. The series is classed as functional, organism-based. Summed up: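 Male Sprague–Dawley rats (230–280 g) received ip saline or drug 10 min before PCP (5 mg/kg, ip). Acoustic startle PPI was tested 5 min after PCP, after 3-min acclimation: 40 ms, 120 dB white-noise pulse-alone and prepulse+pulse trials, 15–25 s intertrial interval, 74 dB background, about 20 min session. %PPI = [1 − (prepulse+pulse startle)/(pulse-alone startle)] × 100.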

The subject of series [20] is Rattus norvegicus. The series is described as follows: In vivo agonist activity at 5-HT1A receptor in WAY100635 pre-treated Sprague-Dawley rat DA neuron assessed as increase in bursts at 1 mg/kg, iv. On the set-up: dose 1 mg/kg. Format: functional, organism-based. Summed up: (§4)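 Anesthetized (chloral hydrate) Sprague-Dawley rats given raclopride, then WAY100635 before compound 1 mg/kg. VTA DA neuron single-unit firing rate and bursts analysed every 10 s as % of post-raclopride baseline. n = 5, paired t-test.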

Series [21] deals with Rattus norvegicus. The experiment in a line: In vivo agonist activity at 5-HT1A receptor in WAY100635 pre-treated Sprague-Dawley rat DA neuron assessed as increase in firing rate at 1 mg/kg, iv. Format: functional, organism-based. On the set-up: dose 1 mg/kg. Summed up:
as §4

In series [22] the test system is Rattus norvegicus. The series is described as follows: In vivo agonist activity at 5-HT1A receptor in Sprague-Dawley rat DA neuron assessed as increase in bursts at 1 mg/kg, iv in presence of WAY100635. Format: functional, organism-based. On the set-up: dose 1 mg/kg. Summed up: (§5)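 VTA DA neuron single-unit recording in chloral hydrate-anesthetized Sprague-Dawley rats after raclopride 0.1 mg/kg. Compound 1 mg/kg was followed by WAY100635 1.0 mg/kg. Firing rate and bursting were analysed in 10 s bins relative to the post-raclopride baseline.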

In series [23] the test system is Rattus norvegicus. The series is described as follows: In vivo agonist activity at 5-HT1A receptor in Sprague-Dawley rat DA neuron assessed as increase in firing rate at 1 mg/kg, iv in presence of WAY100635. On the set-up: dose 1 mg/kg. The series is classed as functional, organism-based. Summed up: as §5
Series [24] deals with Rattus norvegicus. The series is described as follows: In vivo agonist activity at 5-HT1A receptor in Sprague-Dawley rat DA neuron assessed as increase in bursts at 1 mg/kg, iv. The series is classed as functional, organism-based. On the set-up: dose 1 mg/kg. Summed up:
(§6)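 Male Sprague-Dawley rats under chloral hydrate anesthesia (400 mg/kg ip) at 37 °C. Single-unit recording of VTA DA neurons by glass microelectrode. Raclopride 0.1 mg/kg given first, then compound 1 mg/kg. Firing rate and bursts analysed every 10 s as % of post-raclopride baseline. n = 5, paired t-test.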

The test system of series [25] is Rattus norvegicus. The series is described as follows: In vivo agonist activity at 5-HT1A receptor in Sprague-Dawley rat DA neuron assessed as increase in firing rate at 1 mg/kg, iv. Format: functional. Summed up:
as §6

Series [26] has as its system Rattus norvegicus. The series is described as follows: Effect on prepulse inhibition in Sprague-Dawley rat schizophrenia model at 5 mg/kg, ip administered 10 mins prior testing monitored for 5 mins. Further details: dose 5 mg/kg, route intraperitoneal. As to conditions: in vivo. The series is classed as ADME, organism-based. Summed up:
as §1

For series [27], the system named is Rattus norvegicus. The series is described as follows: Antipsychotic activity in Sprague-Dawley rat schizophrenia model assessed as inhibition of PCP-induced hyperlocomotion at 2.5 mg/kg, ip administered 10 mins prior testing […]. On the set-up: dose 2.5 mg/kg. The series is classed as functional, organism-based.

Molecules are shown by their SMILES. The source made the active and inactive calls. The calls are words filed in the database; no cut-off is given here.

T4 sequence (P14416 whole entry): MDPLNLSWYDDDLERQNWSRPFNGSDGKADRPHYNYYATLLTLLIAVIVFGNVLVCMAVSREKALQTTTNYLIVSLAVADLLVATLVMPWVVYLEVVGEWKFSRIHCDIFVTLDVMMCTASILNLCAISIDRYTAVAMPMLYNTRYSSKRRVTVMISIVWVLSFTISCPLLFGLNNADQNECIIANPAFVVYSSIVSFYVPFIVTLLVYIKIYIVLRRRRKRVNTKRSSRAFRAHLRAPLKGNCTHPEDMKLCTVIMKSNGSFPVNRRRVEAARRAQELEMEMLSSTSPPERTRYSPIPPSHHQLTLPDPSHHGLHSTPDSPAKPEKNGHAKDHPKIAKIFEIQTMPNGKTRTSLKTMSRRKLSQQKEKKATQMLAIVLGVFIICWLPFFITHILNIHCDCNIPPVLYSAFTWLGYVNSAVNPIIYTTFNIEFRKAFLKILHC
T3 sequence (P21728 whole entry): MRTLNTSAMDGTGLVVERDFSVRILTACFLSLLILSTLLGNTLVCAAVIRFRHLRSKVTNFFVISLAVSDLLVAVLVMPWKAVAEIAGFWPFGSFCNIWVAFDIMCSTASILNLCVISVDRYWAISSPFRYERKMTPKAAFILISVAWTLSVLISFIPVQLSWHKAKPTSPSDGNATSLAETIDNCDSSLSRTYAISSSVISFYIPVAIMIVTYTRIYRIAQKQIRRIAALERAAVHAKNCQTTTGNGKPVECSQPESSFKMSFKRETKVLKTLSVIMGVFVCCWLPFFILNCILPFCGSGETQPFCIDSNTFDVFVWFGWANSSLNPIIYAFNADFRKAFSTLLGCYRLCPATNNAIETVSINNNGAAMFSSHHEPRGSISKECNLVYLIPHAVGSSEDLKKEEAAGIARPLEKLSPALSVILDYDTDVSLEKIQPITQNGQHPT
Chain of 5-hydroxytryptamine receptor 2A (P28223 whole entry): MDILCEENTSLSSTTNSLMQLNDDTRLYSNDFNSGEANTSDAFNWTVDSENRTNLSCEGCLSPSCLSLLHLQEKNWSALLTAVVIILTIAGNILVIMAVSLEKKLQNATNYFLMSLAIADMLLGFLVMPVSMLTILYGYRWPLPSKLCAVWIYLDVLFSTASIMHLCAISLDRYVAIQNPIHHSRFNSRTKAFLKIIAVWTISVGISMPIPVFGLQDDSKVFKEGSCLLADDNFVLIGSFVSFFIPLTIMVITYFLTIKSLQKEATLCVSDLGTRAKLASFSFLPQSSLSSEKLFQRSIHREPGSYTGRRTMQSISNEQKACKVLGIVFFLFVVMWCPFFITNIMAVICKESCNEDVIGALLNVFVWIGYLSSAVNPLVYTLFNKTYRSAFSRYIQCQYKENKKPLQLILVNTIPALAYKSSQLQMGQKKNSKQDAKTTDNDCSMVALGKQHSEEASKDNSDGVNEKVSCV

In the case of `COc1c(O)ccc2c1CN1CCc3cc4c(cc3[C@@H]1C2)OCO4`, the Activity entry with Rattus norvegicus [1] is recorded as “Non-toxic”. Moreover, in the series on Rattus norvegicus [2], the result was inactive. Also, the inhibition entry in the series on Rattus norvegicus [3], with Rattus norvegicus [4] and in the series on Rattus norvegicus [5] was “Active” each time. Further, the inhibition (usually the change of the read-out against control, counted positive when it falls) in the series with Rattus norvegicus [6] is “Dose-dependent effect”; in [14], 73.6%; in [15], 95.7%; at D(1A) dopamine receptor [16], 99.7%; at D(2) dopamine receptor [18], 92.8%. Moreover, the Emax (usually the size of the effect at its maximum, as opposed to the concentration needed) in [7] came out at 80.7%. Also, the EC50 (in general, the concentration at which the effect is half-maximal) in series [8] is 13500 nM; at D(1A) dopamine receptor [10] it was 16000 nM. For the same compound, the IC50 – broadly, the concentration at which inhibition is half-maximal – at D(1A) dopamine receptor [9] turned out to be 17400 nM; on D(2) dopamine receptor [17] it was 1000 nM. Also, the Ki (in general, the dissociation constant of the complex between target and ligand, obtained from inhibition or displacement) in series [11] was 908 nM; at D(2) dopamine receptor [12], 145 nM; on D(1A) dopamine receptor [13], 6.3 nM.

Regarding `Cc1nc2n(c(=O)c1CCN1CCC(c3noc4cc(F)ccc34)CC1)CCCC2`, the inhibition result in the series on Rattus norvegicus [19] was “Active”.

`COc1cc2c(cc1OC)[C@@H]1Cc3ccc(O)c(OC)c3CN1CC2`: the result in the series on Rattus norvegicus [20], in the series with Rattus norvegicus [21], in the series with Rattus norvegicus [22], in the series on Rattus norvegicus [23] and in the series with Rattus norvegicus [2] was inactive. Also, in the series with Rattus norvegicus [24], the result was Active. Moreover, the Activity is 128.3% in the series with Rattus norvegicus [25], “Non-toxic” with Rattus norvegicus [26] and “Non-toxic” in the series with Rattus norvegicus [1]. The inhibition entry with Rattus norvegicus [4] and with Rattus norvegicus [27] was “Active” throughout. Further, the inhibition result is “Dose-dependent effect” in the series with Rattus norvegicus [6]; 68.8% in [14]; 97.4% in [15]; 98.8% on D(1A) dopamine receptor [16]; 88.8% at D(2) dopamine receptor [18]. For the same compound, the Emax in series [7] was determined as 156%. In addition, the concentration giving a half-maximal response (EC50) in series [8] came to 190 nM; on D(1A) dopamine receptor [10], 1350 nM. Further, the values for the IC50 on D(1A) dopamine receptor [9] and on D(2) dopamine receptor [17] were 21300 nM and 18700 nM, respectively. Also, the values for the Ki (in series [11]; on D(2) dopamine receptor [12]; at D(1A) dopamine receptor [13]) were 149 nM, 305 nM and 50 nM, respectively.

The values above are taken from ChEMBL document CHEMBL2331343 (Bioorg Med Chem, 2013).
